Values after ≈ are worked out from the molar mass of the structure shown. Active and inactive are the calls of the source. The calls are words filed in the database; no cut-off is given here.
Experiments:
Staphylococcus aureus [1] = assay: Antimicrobial activity against Staphylococcus aureus harboring GyrB T173N mutant assessed as growth inhibition; format: functional
Staphylococcus aureus [2] = assay: Ratio of MIC for Staphylococcus aureus ATCC 29213 assessed as growth inhibition in presence of 50% horse serum to MIC for Staphylococcus aureus ATCC 29213 assessed as growth inhibition; format: functional
Haemophilus influenzae = assay: Antibacterial activity against Haemophilus influenzae 49247 assessed as growth inhibition; format: functional
Streptococcus pyogenes [3] = assay: Antimicrobial activity against Streptococcus pyogenes harboring ParE A53S mutant assessed as growth inhibition; format: functional
Streptococcus pyogenes [4] = assay: Antibacterial activity against Streptococcus pyogenes 51339 assessed as growth inhibition; format: functional
Staphylococcus aureus [5] = assay: Inhibition of Staphylococcus aureus DNA gyrase ATPase subunit GyrA2/GyrB2 after 60 mins by malachite green staining assay
Staphylococcus aureus [6] = assay: Antibacterial activity against Staphylococcus aureus ATCC 29213 assessed as growth inhibition in presence of 50% horse serum; format: functional
Staphylococcus aureus [7] = assay: Antibacterial activity against Staphylococcus aureus ATCC 29213 assessed as growth inhibition; format: functional
[8] = Fraction unbound in mouse plasma by ultracentrifugation; format: ADME, cell-free
How it was run: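 Compound at 10 µM (1% DMSO) was equilibrated in neat plasma at 37 °C for 60 min. Duplicate aliquots were ultracentrifuged at 250,000g for 4.2 h at 37 °C. Free compound in the plasma-water supernatant was compared with uncentrifuged samples incubated alike. Uncentrifuged samples kept at 20 °C checked degradation, and diltiazem served as stability control. Analysis was by LCMS.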

Staphylococcus aureus [9] = assay: Antimicrobial activity against Staphylococcus aureus ATCC 19636 infected in neutropenic mouse assessed as reduction in colony forming units at 30 mg/kg, iv administered as single dose measured 24 hrs post infection relative to control; format: functional, organism-based; set-up: dose 30 mg/kg
Staphylococcus aureus [10] = assay: Antimicrobial activity against Staphylococcus aureus ATCC 19636 infected in neutropenic mouse assessed as reduction in colony forming units at 100 mg/kg, po administered as single dose measured 24 hrs post infection relative to control; format: functional, organism-based; set-up: dose 100 mg/kg
Staphylococcus aureus [11] = assay: Antimicrobial activity against methicillin-sensitive Staphylococcus aureus infected in neutropenic mouse assessed as reduction in colony forming units administered iv at 2, 4 and 6 hrs post-inoculation measured 24 hrs post infection relative to control; format: functional, organism-based
Staphylococcus aureus [12] = assay: Antimicrobial activity against methicillin-sensitive Staphylococcus aureus infected in neutropenic mouse assessed as log reduction in colony forming units at 100 mg/kg, iv administered at 2, 4 and 6 hrs post-inoculation measured 24 hrs post infection relative to control; format: functional
Staphylococcus aureus [13] = assay: Antimicrobial activity against methicillin-sensitive Staphylococcus aureus infected in neutropenic mouse assessed as log reduction in colony forming units at 30 mg/kg, iv administered at 2, 4 and 6 hrs post-inoculation measured 24 hrs post infection relative to control; format: functional
Staphylococcus aureus [14] = assay: Antimicrobial activity against methicillin-sensitive Staphylococcus aureus infected in neutropenic mouse assessed as log reduction in colony forming units at 30 mg/kg, iv administered as single dose measured 24 hrs post infection relative to control; format: functional, organism-based; set-up: dose 30 mg/kg
How it was run: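 Thigh infection in neutropenic female CD-1 mice (18–22 g), made neutropenic with ip cyclophosphamide (150 mg/kg day −4, 100 mg/kg day −1). Thighs inoculated with about 2 × 10^5 CFU of MSSA S. aureus ATCC 19636 from fresh overnight culture. Single iv dose at 30 mg/kg. Thighs harvested at 24 h, homogenized in saline on ice, serial dilutions plated on charcoal plates, colonies counted; log CFU reduction taken versus matched controls.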

Staphylococcus aureus [15] = assay: Antimicrobial activity against Staphylococcus aureus ATCC 19636 infected in neutropenic mouse assessed as reduction in colony forming units at 25 mg/kg, iv administered as single dose measured 24 hrs post infection relative to control; format: functional, organism-based; set-up: dose 25 mg/kg

| Compound | MIC (Staphylococcus aureus [1]) [µg/mL] | Ratio (Staphylococcus aureus [2]) | MIC (Haemophilus influenzae) [µg/mL] | MIC (Streptococcus pyogenes [3]) [µg/mL] | MIC (Streptococcus pyogenes [4]) [µg/mL] | MIC (Staphylococcus aureus [6]) [µg/mL] | MIC (Staphylococcus aureus [7]) [µg/mL] | Activity (Staphylococcus aureus [9]) | Activity (Staphylococcus aureus [11]) | FC (Staphylococcus aureus [12]) | FC (Staphylococcus aureus [13]) | other results |
| --- | --- | --- | --- | --- | --- | --- | --- | --- | --- | --- | --- | --- |
| CCNC(=O)Nc1nc2cc(-c3cnc(C(C)(C)O)nc3)cc(-c3ccccn3)c2s1 | 0.25 (≈ 0.575 µM) | 4 | 1 (≈ 2.3 µM) | 1 (≈ 2.3 µM) | 0.12 (≈ 0.276 µM) | 0.25 | 0.06 (≈ 0.138 µM) | Active |  |  |  | inhibitory concentration (Staphylococcus aureus [5]): 0.006 µg/mL; fraction unbound [8]: 0.051; Activity (Staphylococcus aureus [10]): Active |
| CCNC(=O)Nc1nc2cc(-c3cnc(N4CCC(CC)(C(=O)O)CC4)nc3)cc(/C=N/OC)c2s1 |  |  |  |  |  |  | 0.12 (≈ 0.235 µM) |  | Dose-dependent effect | 4 | <3 |  |
| CN[C@H](CC(C)C)C(=O)N[C@H]1C(=O)N[C@@H](CC(N)=O)C(=O)N[C@H]2C(=O)N[C@H]3C(=O)N[C@H](C(=O)N[C@H](C(=O)O)c4cc(O)cc(O)c4-c4cc3ccc4O)[C@H](O)c3ccc(c(Cl)c3)Oc3cc2cc(c3O[C@@H]2O[C@H](CO)[C@@H](O)[C@H](O)[C@H]2O[C@H]2C[C@](C)(N)[C@H](O)[C@H](C)O2)Oc2ccc(cc2Cl)[C@H]1O |  |  |  |  |  |  |  |  |  |  |  | Activity (Staphylococcus aureus [14]): Active |
| CC(=O)NC[C@H]1CN(c2ccc(N3CCOCC3)c(F)c2)C(=O)O1 |  |  |  |  |  |  |  |  |  |  |  | Activity (Staphylococcus aureus [15]): Active |
| CO[C@@H]1[C@@H](OC(N)=O)[C@@H](O)[C@H](Oc2ccc3c(O)c(NC(=O)c4ccc(O)c(CC=C(C)C)c4)c(=O)oc3c2C)OC1(C)C |  |  |  |  |  |  |  | Active |  |  |  |  |
| CCNC(=O)Nc1nc2cc(-c3cnc(N4CCC(CC)(C(=O)O)CC4)nc3)cc(-c3ccccn3)c2s1 | 0.25 (≈ 0.47 µM) | 64 | 4 (≈ 7.52 µM) | 0.5 (≈ 0.94 µM) | 0.06 (≈ 0.113 µM) | 4 | 0.06 (≈ 0.113 µM) |  | Dose-dependent effect | 4 | <3 |  |
